Series [1] in a line: Ratio of Vmax to Km for drug hydrolysis in Wistar rat duodenal S9 fraction assessed per mg protein. Format: ADME, Duodenum. In a few lines: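 Duodenal or jejunal mucosal S9 (9000 g supernatant) in 50 mM HEPES pH 7.4, pre-incubated 5 min at 37°C. Substrate added at 10–500 µM final in 1% DMSO and incubated 20 min; stopped with acetonitrile. Temocaprilat formation measured by HPLC. Km and Vmax from nonlinear Michaelis–Menten fit; intrinsic clearance as Vmax/Km; mean ± S.D.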

Series [2] concerns Jejunum. Kind of series: Drug uptake in Wistar rat jejunum pre-perfused with 400 uM CES inhibitor BNPP assessed as rate of drug disappearance at 100 uM at pH 5.4 by in-situ single-pass perfusion method. Type of series: ADME, tissue-based. The following applies: in vivo, pH 5.4, 100 µM. In short, it runs like this:
(§1)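 Same in situ jejunal single-pass perfusion, with carboxylesterase blocked by pre-perfusing the lumen with 400 µM BNPP for 40 min. Then 100 µM drug in luminal phosphate buffer (pH 5.4 or 6.4) at 0.2 ml/min. Vascular Krebs–Henseleit (pH 7.4) at 2.5 ml/min. Luminal, vascular and tissue levels measured by HPLC. Rates are luminal disappearance and appearance in lumen or mesenteric vein. Mean ± S.D., n = 3.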

Series [3] has as its system Jejunum. Kind of series: Apparent hydrolytic clearance in Wistar rat jejunum pre-perfused with 400 uM CES inhibitor BNPP at 100 uM at pH 5.4 by in-situ single-pass perfusion method. Type of series: ADME, tissue-based. The following applies: in vivo, pH 5.4, 100 µM. In a few lines: as §1
Series [4] in a line: Permeability in Wistar rat jejunum at 100 uM at pH 6.4 by in-situ single-pass perfusion method. Type of series: ADME, tissue-based. The following applies: other: in-situ single-pass perfusion of the jejunum, read-out: Peff (converted). In a few lines:
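Rats fasted 18–24 h and anesthetized with intraperitoneal pentobarbital. Jejunal loop perfused at 0.2 ml/min with phosphate buffer (pH 5.4, 6.4 or 7.4) containing 100 μM drug and FD-4 (0.1 mg/ml). Vascular perfusate was Krebs–Henseleit bicarbonate buffer (pH 7.4) at 2.5 ml/min, segment kept at 37°C. Drug and metabolite measured by HPLC (UV 258 nm). Peff normalized to 10 cm intestine; mean ± S.D., n = 3–6.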

Series [5] has as its system Jejunum. Kind of series: Drug hydrolysis in intact Wistar rat jejunum mucosal homogenate at 500 uM assessed per mg protein. Format: ADME, tissue-based. The following applies: tissue homogenate. In a few lines:
(§2)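 Jejunal mucosal homogenate or S9 (HEPES pH 7.4/KCl) taken from intact jejunum, or after 40 min perfusion with or without 400 µM BNPP. Protein at 400 µg/ml incubated at 37°C with 500 µM drug. Added BNPP (100 or 1000 µM) pre-incubated 5 min. Temocaprilat formed measured by HPLC and given as nmol/min/mg protein and % of control. Mean ± S.D., n = 4.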

The test system of series [6] is Jejunum. Kind of series: Intracellular drug level in Wistar rat jejunum treated with Temocaprilat at 100 uM at pH 7.4 by in-situ single-pass perfusion method. Type of series: ADME, tissue-based. The following applies: in vivo, pH 7.4, 100 µM.
Series [7] relates to Jejunum. Kind of series: Intracellular drug level in Wistar rat jejunum at 100 uM at pH 7.4 by in-situ single-pass perfusion method. Type of series: ADME, tissue-based. The following applies: in vivo, pH 7.4, 100 µM. In short, it runs like this:
(§3)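 Rats fasted 18–24 h, anesthetized with intraperitoneal pentobarbital. Isolated cannulated jejunal segment kept at 37°C in Krebs–Henseleit buffer with 3% BSA and 10 mM glucose. Vascular perfusion with Krebs–Henseleit (pH 7.4) at 2.5 ml/min. Lumen perfused at 0.2 ml/min with phosphate buffer (pH 5.4, 6.4 or 7.4) containing 100 µM drug plus FD-4. Luminal and vascular samples assayed by HPLC (UV 258 nm). Parameters normalized to 10 cm intestine. Mean ± S.D., n = 3–6.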

Series [8] concerns Jejunum. Kind of series: Apparent hydrolytic clearance in Wistar rat jejunum at 100 uM at pH 6.4 by in-situ single-pass perfusion method. Type of series: ADME, tissue-based. The following applies: in vivo, pH 6.4, 100 µM. In a few lines: as §3
Series [9] has as its system Jejunum. Kind of series: Intracellular drug level in Wistar rat jejunum treated with Temocaprilat at 100 uM at pH 6.4 by in-situ single-pass perfusion method. Type of series: ADME, tissue-based. The following applies: in vivo.
The subject of series [10] is Jejunum. Kind of series: Intracellular drug level in Wistar rat jejunum assessed as temocaprilat level pre-perfused with 400 uM CES inhibitor BNPP at 100 uM at pH 5.4 by in-situ single-pass perfusion method. The following applies: in vivo, pH 5.4, 100 µM. Type of series: ADME, tissue-based. In short, it runs like this:
as §1

Series [11] is described as follows: Drug hydrolysis in Wistar rat duodenal S9 fraction assessed as rate of hydrolysis per mg protein. Type of series: ADME, Duodenum. In short, it runs like this:
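Duodenal or jejunal mucosa from fasted rats homogenized in 50 mM HEPES (pH 7.4) with 1.15% KCl; S9 is the 9000 g supernatant. S9 pre-incubated 5 min at 37°C, then drug added at 10–500 µM final (1% DMSO). Run for 20 min, stopped with acetonitrile, temocaprilat formed measured by HPLC. Km and Vmax from Michaelis–Menten nonlinear fit. Inhibitor (1 mM BNPP) pre-incubated 5 min. Results as % of control.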

Series [12] relates to Jejunum. Kind of series: Drug hydrolysis in intact Wistar rat jejunum mucosal homogenate at 500 uM assessed per mg protein in presence of 100 uM CES inhibitor BNPP. Format: ADME, tissue-based. The following applies: tissue homogenate. In short, it runs like this: as §2
Series [13] deals with Jejunum. Kind of series: Apparent hydrolytic clearance in Wistar rat jejunum at 100 uM at pH 5.4 by in-situ single-pass perfusion method. Type of series: ADME, tissue-based. The following applies: in vivo, pH 5.4, 100 µM. In a few lines: as §3
Series [14] relates to Jejunum. Kind of series: Drug uptake in Wistar rat jejunum pre-perfused with 400 uM CES inhibitor BNPP assessed as rate of temocaprilat appearance at 100 uM at pH 5.4 by in-situ single-pass perfusion method. Type of series: ADME, tissue-based. The following applies: in vivo, pH 5.4, 100 µM. In a few lines:
as §1

Series [15] concerns Jejunum. Kind of series: Drug uptake in Wistar rat jejunum pre-perfused with 400 uM CES inhibitor BNPP assessed as rate of drug appearance at 100 uM at pH 6.4 by in-situ single-pass perfusion method. Format: ADME, tissue-based. The following applies: in vivo, pH 6.4, 100 µM. In short, it runs like this: as §1
Series [16] deals with Jejunum. Kind of series: Apparent absorption clearance in Wistar rat jejunum at 100 uM at pH 7.4 by in-situ single-pass perfusion method. The following applies: in vivo, pH 7.4, 100 µM. Type of series: ADME, tissue-based. In a few lines:
as §3

Series [17] has as its system Jejunum. Kind of series: Intracellular drug level in Wistar rat jejunum pre-perfused with 400 uM CES inhibitor BNPP at 100 uM at pH 5.4 by in-situ single-pass perfusion method. The following applies: in vivo, pH 5.4, 100 µM. Type of series: ADME, tissue-based. In short, it runs like this: as §1
Series [18] has as its system Jejunum. Kind of series: Drug uptake in Wistar rat jejunum pre-perfused with 400 uM CES inhibitor BNPP assessed as rate of temocaprilat disappearance at 100 uM at pH 6.4 by in-situ single-pass perfusion method. Type of series: ADME, tissue-based. The following applies: in vivo, pH 6.4, 100 µM. In short, it runs like this: as §1
Series [19] in a line: Drug hydrolysis in perfused Wistar rat jejunal S9 fraction at 500 uM assessed per mg protein in presence of 400 uM CES inhibitor BNPP. Type of series: ADME, Jejunum. The following applies: s9, 500 µM. In a few lines: as §2
Series [20] can be described thus: Partition coefficient, log P between n-octanol and phosphate buffer at pH 7.4. Format: physicochemical.
Series [21] deals with Jejunum. Kind of series: Apparent absorption clearance in Wistar rat jejunum pre-perfused with 400 uM CES inhibitor BNPP at 100 uM at pH 6.4 by in-situ single-pass perfusion method. The following applies: in vivo, pH 6.4, 100 µM. Format: ADME. In short, it runs like this: as §1
Series [22] can be described thus: Permeability in Wistar rat jejunum pre-perfused with 400 uM CES inhibitor BNPP at 100 uM at pH 5.4 by in-situ single-pass perfusion method. Type of series: ADME, tissue-based. The following applies: other: in-situ single-pass perfusion of the jejunum, pH 5.4, with BNPP (CES inhibitor) 400 uM, read-out: Peff (converted). In a few lines: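 Fasted, pentobarbital-anesthetized rats. Jejunum pre-perfused with BNPP (400 µM) for 40 min to inhibit CES. Lumen then perfused at 0.2 ml/min with 100 μM drug in phosphate buffer (pH 5.4 or 6.4). Vascular side received Krebs–Henseleit buffer (pH 7.4) at 2.5 ml/min. Luminal drug quantified by HPLC; Peff normalized to 10 cm segment; mean ± S.D., n = 3.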

For the compound `CCOC(=O)[C@H](CCc1ccccc1)N[C@H]1CS[C@H](c2cccs2)CN(CC(=O)O)C1=O` [TEMOCAPRIL], the Vmax/Km in series [1] came to 109 µL/min. For the same compound, the CL with Jejunum [2] is 2.98 nmol/min; with Jejunum [3], 24.9 µL/min; in the series on Jejunum [8] it was 35.4 µL/min; with Jejunum [13], 34.4 µL/min; with Jejunum [14], 1.01 nmol/min; in the series on Jejunum [15], 0.696 nmol/min. Moreover, the CL in the series with Jejunum [18] stood at 1.17 nmol/min. The Papp at 100 µM in [4] was 57.2 ×10⁻⁶ cm/s; in series [22], 49.8 ×10⁻⁶ cm/s. The Drug degradation with Jejunum [5] is on record as 4.17 nmol/min; with Jejunum [12] it was 2.23 nmol/min; in [19] it was 0.625 nmol/min. The Drug uptake in the series on Jejunum [6] worked out at 17.6 nmol/g; with Jejunum [7], 1.02 nmol/g; in the series with Jejunum [9] it was 18.1 nmol/g; in the series on Jejunum [10] it was 17 nmol/g; in the series with Jejunum [17] it was 20.6 nmol/g. Further, the Vmax in [11] stood at 5.2 nmol/min/mg. Further, the “CL(app)” value in the series with Jejunum [16] was determined as 1.23 µL/min; in the series with Jejunum [21], 7.64 µL/min. The pH-dependent lipophilicity (logD) in [20] turned out to be 0.1.

As a reminder, the Vmax is the top rate of the reaction or transport when substrate is in excess. The logD is the decadic logarithm of the distribution of all forms, ionised or not, between an organic phase and buffer at a given pH. A low value points to lower lipophilicity.

For the origin of these results see ChEMBL document CHEMBL3526140, “Prediction of human intestinal absorption of the prodrug temocapril by in situ single-pass perfusion using rat intestine with modified hydrolase activity” (Drug Metab Dispos, 2011).
